{"source": "ChEMBL document CHEMBL3244088", "about": "“Antitumor agents 32. Synthesis and antitumor activity of cyclopentenone derivatives related to helenalin” (1978)", "format_in_all_cases": "functional", "key": {"[1]": {"assay": "Cytotoxicity against human Hep2 cells assessed a growth inhibition by rapid microtiter technique", "settings": "HEp-2, read-out: ED50 (the source's name)", "how_it_was_run": "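Human laryngeal epidermoid carcinoma H.Ep.-2 cells run in a rapid microtiter cytotoxicity assay. ED50 is calculated as the dose that inhibits net cell growth to 50% of control growth. Compounds with ED50 ≤ 4 µg/mL are scored active.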"}, "P388 [2]": {"tested_on": "P388", "assay": "Antitumor activity against mouse P388 cells allografted in DBA/2 mouse assessed as increase in survival rate at 5 mg/kg/day, ip administered for 2 weeks relative to control", "settings": "route intraperitoneal"}, "W256 [3]": {"tested_on": "W256", "assay": "Antitumor activity against […] allografted in Sprague-Dawley rat assessed as increase in survival rate at 2.5 mg/kg/day, ip relative to control", "settings": "route intraperitoneal", "how_it_was_run": "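Walker 256 ascites carcinosarcoma: 10^6 tumor cells implanted ip into male Sprague-Dawley rats (~80 g), with daily ip dosing of compounds. Result expressed as T/C; a T/C ≥ 125% counts as active. Melphalan was the positive standard. Animal numbers per group were recorded for each test.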"}, "P388 [4]": {"tested_on": "P388", "assay": "Antitumor activity against mouse P388 cells allografted in DBA/2 mouse assessed as increase in survival rate at 4 mg/kg/day, ip administered for 2 weeks relative to control", "settings": "route intraperitoneal"}, "W256 [5]": {"tested_on": "W256", "assay": "Antitumor activity against […] allografted in Sprague-Dawley rat assessed as increase in survival rate at 1.25 mg/kg/day, ip relative to control", "settings": "route intraperitoneal"}, "P388 [6]": {"tested_on": "P388", "assay": "Antitumor activity against mouse P388 cells allografted in DBA/2 mouse assessed as increase in survival rate at 25 mg/kg/day, ip administered for 2 weeks relative to control", "settings": "route intraperitoneal"}, "P388 [7]": {"tested_on": "P388", "assay": "Antitumor activity against mouse P388 cells allografted in DBA/2 mouse assessed as increase in survival rate at 16.8 mg/kg/day, ip administered for 2 weeks relative to control", "settings": "route intraperitoneal"}}, "data": [{"smiles": "CC1(CO)CC=CC1=O", "note": "(stereo not drawn)", "values": [{"measurement": "EC50", "setting": "[1]", "result": 15.8, "unit": "µg/mL"}, {"measurement": "T/C", "setting": "P388 [2]", "result": 105, "unit": "%"}, {"measurement": "T/C", "setting": "W256 [3]", "result": 100, "unit": "%"}]}, {"smiles": "CC(=O)OCC1(C)CC=CC1=O", "note": "(stereo not drawn)", "values": [{"measurement": "EC50", "setting": "[1]", "result": 18.3, "unit": "µg/mL"}, {"measurement": "T/C", "setting": "P388 [2]", "result": 105, "unit": "%"}, {"measurement": "T/C", "setting": "W256 [3]", "result": 105, "unit": "%"}]}, {"smiles": "CC1(COC(=O)/C=C/c2ccccc2)CC=CC1=O", "note": "(stereo not drawn)", "values": [{"measurement": "EC50", "setting": "[1]", "result": 3.5, "unit": "µg/mL"}, {"measurement": "T/C", "setting": "W256 [3]", "result": 136, "unit": "%"}, {"measurement": "T/C", "setting": "P388 [4]", "result": 131, "unit": "%"}]}, {"smiles": "COc1cc(C(=O)OCC2(C)CC=CC2=O)cc(OC)c1OC", "note": "(stereo not drawn)", "values": [{"measurement": "EC50", "setting": "[1]", "result": 3.6, "unit": "µg/mL"}, {"measurement": "T/C", "setting": "P388 [2]", "result": 140, "unit": "%"}, {"measurement": "T/C", "setting": "W256 [5]", "result": 223, "unit": "%"}]}, {"smiles": "CC1(COC(=O)CCCCCCCCC(=O)OCC2(C)CC=CC2=O)CC=CC1=O", "note": "(stereo not drawn)", "values": [{"measurement": "EC50", "setting": "[1]", "result": 14.6, "unit": "µg/mL"}, {"measurement": "T/C", "setting": "W256 [3]", "result": 108, "unit": "%"}, {"measurement": "T/C", "setting": "P388 [4]", "result": 109, "unit": "%"}]}, {"smiles": "CCOC(=O)C1(C)CC=CC1=O", "note": "(stereo not drawn)", "values": [{"measurement": "EC50", "setting": "[1]", "result": 17.2, "unit": "µg/mL"}, {"measurement": "T/C", "setting": "P388 [2]", "result": 103, "unit": "%"}, {"measurement": "T/C", "setting": "W256 [3]", "result": 103, "unit": "%"}]}, {"smiles": "O=C1C=CCC1", "values": [{"measurement": "EC50", "setting": "[1]", "result": "> 50", "unit": "µg/mL"}, {"measurement": "T/C", "setting": "P388 [2]", "result": 121, "unit": "%"}, {"measurement": "T/C", "setting": "W256 [3]", "result": 188, "unit": "%"}]}, {"smiles": "CCOC(=O)/C=C/c1ccccc1", "note": "[ETHYL CINNAMATE]", "values": [{"measurement": "EC50", "setting": "[1]", "result": "> 50", "unit": "µg/mL"}]}, {"smiles": "O=c1[nH]cc(F)c(=O)[nH]1", "note": "[FLUOROURACIL]", "values": [{"measurement": "T/C", "setting": "P388 [6]", "result": 186, "unit": "%"}]}, {"smiles": "C=C1C(=O)O[C@@H]2C[C@@H](C)[C@@H]3C=CC(=O)[C@@]3(C)[C@@H](O)[C@H]12", "note": "[HELENALIN]", "values": [{"measurement": "T/C", "setting": "P388 [7]", "result": 127, "unit": "%"}, {"measurement": "EC50", "setting": "[1]", "result": 0.08, "unit": "µg/mL"}, {"measurement": "T/C", "setting": "W256 [3]", "result": 316, "unit": "%"}]}, {"smiles": "N[C@@H](Cc1ccc(N(CCCl)CCCl)cc1)C(=O)O", "note": "[MELPHALAN]", "values": [{"measurement": "T/C", "setting": "P388 [6]", "result": 168, "unit": "%"}, {"measurement": "T/C", "setting": "W256 [3]", "result": 317, "unit": "%"}]}]}
